Measured values: ChEMBL document CHEMBL1134284, “The biological effects of structural variation at the meta position of the aromatic rings and at the end of the alkenyl chain in the alkenyldiarylmethane series of non-nucleoside reverse transcriptase inhibitors” (J Med Chem, 2001)

Key:
CCRF-CEM [1] = assay: Antiviral activity against site directed resistant isolate HIV-1 V179D in CEM cells; type: functional, cell-based, Homo sapiens
Method in brief: (§1)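 CEM-SS cells in RPMI 1640 with 10% heat-inactivated FBS were infected with NL4-3 molecular clones carrying site-directed RT mutations. Cytoprotection from virus-induced syncytial killing was read by MTS/phenazine ethosulfate reduction (A490) 6 days after infection. […] Triplicate, variation of mean about 10%.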

CCRF-CEM [2] = assay: Antiviral activity against site directed wild-type enzyme isolate HIV-1 NL4-3WT in CEM cells; type: functional, cell-based; settings: Homo sapiens
Method in brief: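 Wild-type NL4-3 in CEM-SS cells, measured both by MTS cytoprotection 6 days after infection and by p24 ELISA. The IC50 is the mean of the two methods' values.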

CCRF-CEM [3] = assay: Antiviral activity against site directed resistant isolate HIV-1 K103N in CEM cells; type: functional, cell-based, Homo sapiens; method in brief: as §1
[4] = Antiviral activity against Ba-L monocyte tropic isolate strain in monocyte; type: functional; settings: Homo sapiens
Method in brief: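 Monocytes isolated from hepatitis- and HIV-seronegative donors by Ficoll-Hypaque gradient, cultured 6 days into macrophages, then infected with Ba-L. Medium RPMI 1640 with 10% FBS, 2 mM glutamine, penicillin/streptomycin. Replication read as p24 antigen by ELISA 6 days postinfection. […] Run in triplicate, with AZT as positive control.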

[5] = Antiviral activity against subtype isolate A strain in PBLs (peripheral blood lymphocytes); type: functional, cell-based; settings: Homo sapiens
Method in brief: (§2)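 PBMCs isolated from hepatitis- and HIV-seronegative donors by Ficoll-Hypaque gradient and stimulated 3 days with phytohemagglutinin/IL-2. Infected with pediatric low-passage clinical isolates or NIAID subtype isolates, in RPMI 1640 with 10% FBS, 2 mM glutamine, penicillin/streptomycin. Replication read as supernatant reverse transcriptase activity. […] Run in triplicate, with AZT as positive control.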

[6] = test system: Human immunodeficiency virus type 1 (RF/HAT ISOLATE); assay: Inhibitory concentration for cytopathicity of HIV-1RF in CEM-SS cells; type: functional, organism-based; settings: Human immunodeficiency virus 1, RF
Method in brief: (§3)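 CEM-SS cells kept in RPMI 1640 with 10% heat-inactivated FBS, 2 mM glutamine, penicillin/streptomycin. Microtiter assay with cytopathic HIV-1 RF, or mock infection for toxicity. Viability read by MTS/phenazine ethosulfate reduction (absorbance 490 nm) 6 days after infection. […] Triplicate.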

[7] = Antiviral activity against subtype isolate B strain in PBLs (peripheral blood lymphocytes); type: functional, cell-based, Homo sapiens; method in brief: as §2
[8] = Antiviral activity against subtype isolate D strain in PBLs (peripheral blood lymphocytes); type: functional, cell-based; settings: Homo sapiens; method in brief: as §2
CCRF-CEM [9] = assay: Antiviral activity against site directed 4X AZT resistant isolate HIV-1 in CEM cells; type: functional, cell-based, Homo sapiens; settings: Homo sapiens, CCRF-CEM
[10] = Antiviral activity against subtype isolate G strain in PBLs (peripheral blood lymphocytes); type: functional, cell-based; settings: Homo sapiens; method in brief: as §2
[11] = Antiviral activity against SLKA virus strain in PBLs (peripheral blood lymphocytes); type: functional, cell-based; settings: Homo sapiens; method in brief: as §2
CCRF-CEM [12] = assay: Antiviral activity against site directed resistant isolate HIV-1 Y188C in CEM cells; type: functional, cell-based, Homo sapiens; method in brief: as §1
CCRF-CEM [13] = assay: Antiviral activity against site directed 4X AZT resistant isolate HIV-1 L100I in CEM cells; type: functional, cell-based, Homo sapiens
Method in brief: (§4)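 CEM-SS cells infected with low-cytopathicity site-directed RT-mutant NL4-3 clones (A98G, L74V, 4XAZT = D67N/K70R/T215Y/K219Q, 4XAZT/L100I). Replication was quantified by p24 ELISA rather than cytoprotection. […] Triplicate, variation of mean about 10%.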

CCRF-CEM [14] = assay: Antiviral activity against site directed resistant isolates in HIV-1 A98G CEM cells; type: functional, cell-based, Homo sapiens; method in brief: as §4
CCRF-CEM [15] = assay: Antiviral activity against site directed resistant isolate HIV-1 L74V in CEM cells; type: functional, cell-based, Homo sapiens; method in brief: as §4
[16] = Antiviral activity against subtype isolate C strain in PBLs (peripheral blood lymphocytes); type: functional, cell-based; settings: Homo sapiens; method in brief: as §2
CEM-SS = assay: Concentration required for cytotoxicity against mock infected CEM-SS cells; type: functional; settings: Homo sapiens; method in brief: as §3
CCRF-CEM [17] = assay: Antiviral activity against site directed resistant isolate HIV-1 V106A in CEM cells; type: functional, cell-based, Homo sapiens; method in brief: as §1
[18] = Antiviral activity against subtype isolate F strain in PBLs (peripheral blood lymphocytes); type: functional, cell-based, Homo sapiens; method in brief: as §2
[19] = Antiviral activity against TEKI virus strain in PBLs (peripheral blood lymphocytes); type: functional, cell-based; settings: Homo sapiens; method in brief: as §2
[20] = Antiviral activity against subtype isolate E strain in PBLs (peripheral blood lymphocytes); type: functional, cell-based; settings: Homo sapiens
[21] = Antiviral activity against WEJO virus strain in PBLs (peripheral blood lymphocytes); type: functional, cell-based; settings: Homo sapiens; method in brief: as §2
[22] = Antiviral activity against multi drug resistant MDR 769 strain in PBLs (peripheral blood lymphocytes); type: functional, cell-based; settings: Homo sapiens
Method in brief: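 PBMC from hepatitis- and HIV-seronegative donors isolated by Ficoll-Hypaque gradient and stimulated 3 days with phytohemagglutinin/IL-2 before infection. Medium RPMI 1640 with 10% FBS, 2 mM glutamine, penicillin/streptomycin. Replication read as supernatant reverse transcriptase activity. […] Run in triplicate, SD within triplicate under 10%; AZT positive control.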

[23] = (§5) Antiviral activity against ROJO virus strain in PBLs (peripheral blood lymphocytes); type: functional, cell-based; settings: Homo sapiens; method in brief: as §2
[24] = (§6) Ratio of CC50/EC50 was determined; type: cell-based; settings: human, CEM-SS cells; read-out: TI
Method in brief: (§7)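 HIV-1 RF–infected CEM-SS cells (RPMI 1640, 10% heat-inactivated FBS, 2 mM glutamine, penicillin/streptomycin), plus mock-infected CEM-SS in parallel. Cell killing and viability were read by MTS/phenazine ethosulfate reduction at 490 nm 6 days after infection. […] Index = CC50 ÷ EC50. Triplicate tests.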

[25] = Antiviral activity against subtype isolate O strain in PBLs (peripheral blood lymphocytes); type: functional, cell-based, Homo sapiens; method in brief: as §2
CCRF-CEM [26] = assay: Antiviral activity against site directed resistant isolate HIV-1 L100I in CEM cells; type: functional, cell-based, Homo sapiens; method in brief: as §1
CCRF-CEM [27] = assay: Antiviral activity against site directed resistant isolate HIV-1 Y181C in CEM cells; type: functional, cell-based, Homo sapiens; method in brief: as §1
CCRF-CEM [28] = assay: Antiviral activity against site directed resistant isolate HIV-1 K101E in CEM cells; type: functional, cell-based, Homo sapiens
[29] = as §6; settings: read-out: TI; method in brief: as §7
PBL = assay: as §5; type: functional, cell-based; settings: Homo sapiens; method in brief: as §2
[30] = molecular target: Human immunodeficiency virus type 1 reverse transcriptase (Human immunodeficiency virus 1, UniProt Q72547); assay: Inhibitory activity against HIV-1 Reverse Transcriptase with rCdG as the template primer
Method in brief: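 Cell-free assay with purified recombinant HIV-1 RT (p66/p51 dimer). Activity measured as [32P]GTP incorporation into the poly(rC)/oligo(dG) homopolymer template/primer. IC50 is reported as inhibition of enzyme activity.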

Structure (SMILES)	IC50 (CCRF-CEM [1]) [nM]	IC50 (CCRF-CEM [2]) [nM]	IC50 (CCRF-CEM [3]) [nM]	IC50 [4] [nM]	IC50 [5] [nM]	EC50 [6] [nM]	IC50 [8] [nM]	IC50 (CCRF-CEM [9]) [nM]	IC50 [10] [nM]	IC50 [11] [nM]	IC50 (CCRF-CEM [12]) [nM]	IC50 (CCRF-CEM [13]) [nM]	IC50 (CCRF-CEM [15]) [nM]	IC50 [16] [nM]	CC50 (CEM-SS) [nM]	IC50 (CCRF-CEM [17]) [nM]	IC50 [19] [nM]	IC50 [21] [nM]	IC50 [22] [nM]	IC50 (CCRF-CEM [26]) [nM]	further results
COC(=O)CCCC=C(c1cc(Br)c(OC)c(C(=O)OC)c1)c1cc(Br)c(OC)c(C(=O)OC)c1	1300	400	350	3600	200	1.3	180	32	300	1000	2000	320	284	310	13000	9840	900	400	48800	84	IC50 ([7]; Homo sapiens): 5400 nM; IC50 (CCRF-CEM [14]): 460 nM; IC50 [18]: 1900 nM; IC50 [20]: 200 nM; IC50 [23]: 540 nM; selectivity ratio [24]: 10000; IC50 ([25]; Homo sapiens): 16000 nM; IC50 (CCRF-CEM [27]): 8300 nM; IC50 (CCRF-CEM [28]): 594 nM
CCOC(=O)CCCC=C(c1cc(Cl)c(OC)c(C(=O)OC)c1)c1cc(Cl)c(OC)c(C(=O)OC)c1	2300	580	270	8900	200	10	150	76	800	900	4100	370	885	820	16000	10300	1000	700	45200	80	IC50 ([7]; Homo sapiens): 12500 nM; IC50 (CCRF-CEM [14]): 13 nM; selectivity ratio [29]: 1600; IC50 ([18]; Homo sapiens): 300 nM; IC50 [20]: 200 nM; IC50 (PBL): 390 nM; IC50 [30]: 233 nM; IC50 ([25]; Homo sapiens): 30000 nM; IC50 (CCRF-CEM [27]): 19100 nM; IC50 (CCRF-CEM [28]): 164 nM
COC(=O)CCCC=C(c1cc(Cl)c(OC)c(C(=O)OC)c1)c1cc(Cl)c(OC)c(C(=O)OC)c1	1300	850	600	5400	100	13	180	75	600	1300	3300	490	469	410	31600	> 20000	800	600	16900	408	IC50 [7]: 12700 nM; IC50 ([18]; Homo sapiens): 1300 nM; IC50 [23]: 750 nM; IC50 [25]: 12000 nM; IC50 (CCRF-CEM [27]): > 20000 nM; IC50 (CCRF-CEM [28]): 366 nM
